# Legend:
# Format in all cases: functional
# [1] = system: ACHN; test: Growth inhibition of human ACHN cells assessed as growth percentage at 10 uM incubated for 48 hrs by sulforhodamine B assay relative to control; settings: read-out: Activity
# Summary of the method: (§1)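 NCI-60 one-dose screen: cells in RPMI 1640 with 5% FBS and 2 mM L-glutamine, plated at 5,000–40,000 cells/well and preincubated 24 h at 37 °C, 5% CO2. Compound is added from a DMSO stock to a final 10 µM and incubated 48 h. Cells are TCA-fixed and stained with sulforhodamine B, read at 515 nm. Output is % growth versus untreated control, with a time-zero plate.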
# [2] = system: UACC-62; test: Growth inhibition of human UACC62 cells assessed as growth percentage at 10 uM incubated for 48 hrs by sulforhodamine B assay relative to control; settings: UACC-62, 48 h, read-out: Activity
# Summary of the method: (§2)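 NCI-60 single-dose screen. Cells were grown in RPMI 1640 with 5% FBS and 2 mM L-glutamine and plated at 5,000–40,000 cells/well. After an overnight preincubation at 37 °C in 5% CO2, compound was added at a final 10 µM from a DMSO stock, with DMSO/PBS controls. After 48 h, cells were TCA-fixed and stained with 0.4% SRB, and absorbance was read at 515 nm. Growth is given as a percentage of untreated control.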
# [3] = system: SK-MEL-28; test: Growth inhibition of human SK-MEL-28 cells assessed as growth percentage at 10 uM incubated for 48 hrs by sulforhodamine B assay relative to control; settings: SK-MEL-28, 48 h, read-out: Activity; summary of the method: as §2
# [4] = system: MDA-MB-231; test: Growth inhibition of human MDA-MB-231 cells assessed as growth percentage at 10 uM incubated for 48 hrs by sulforhodamine B assay relative to control; settings: MDA-MB-231, 48 h, read-out: Activity
# Summary of the method: (§3)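 NCI-60 one-dose screen. Cells in RPMI 1640 with 5% FBS and 2 mM L-glutamine, seeded at 5,000–40,000 cells/well according to doubling time, and preincubated overnight at 37 °C, 5% CO2. A time-zero plate was TCA-fixed at drug addition. Compound from DMSO stock, final 10 µM, 48 h; DMSO vehicle controls. Fixation with TCA, 10% final (16% for suspension cells). SRB stain, Tris solubilization, A515. Result given as % growth versus untreated cells.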
# [5] = system: SR; test: Growth inhibition of human SR cells assessed as growth percentage at 10 uM incubated for 48 hrs by sulforhodamine B assay relative to control; settings: read-out: Activity; summary of the method: as §2
# [6] = system: DU-145; test: Growth inhibition of human DU145 cells assessed as growth percentage at 10 uM incubated for 48 hrs by sulforhodamine B assay relative to control; settings: DU-145, 48 h, read-out: Activity; summary of the method: as §1
# [7] = system: NCI-H322M; test: Growth inhibition of human NCI-H322M cells assessed as growth percentage at 10 uM incubated for 48 hrs by sulforhodamine B assay relative to control; settings: read-out: Activity; summary of the method: as §3
# [8] = system: A498; test: Growth inhibition of human A498 cells assessed as growth percentage at 10 uM incubated for 48 hrs by sulforhodamine B assay relative to control; settings: A498, 48 h, read-out: Activity; summary of the method: as §1
# [9] = system: PC-3; test: Growth inhibition of human PC3 cells assessed as growth percentage at 10 uM incubated for 48 hrs by sulforhodamine B assay relative to control; settings: PC-3, 48 h, read-out: Activity; summary of the method: as §2
# [10] = system: NCI-H522; test: Growth inhibition of human NCI-H522 cells assessed as growth percentage at 10 uM incubated for 48 hrs by sulforhodamine B assay relative to control; settings: NCI-H522, 48 h, read-out: Activity; summary of the method: as §3
# [11] = system: RPMI-8226; test: Growth inhibition of human RPMI8226 cells assessed as growth percentage at 10 uM incubated for 48 hrs by sulforhodamine B assay relative to control; settings: RPMI-8226, 48 h, read-out: Activity; summary of the method: as §2
# [12] = system: NCI-H460; test: Growth inhibition of human NCI-H460 cells assessed as growth percentage at 10 uM incubated for 48 hrs by sulforhodamine B assay relative to control; settings: NCI-H460, 48 h, read-out: Activity; summary of the method: as §3
# [13] = system: LOX IMVI; test: Growth inhibition of human LOXIMVI cells assessed as growth percentage at 10 uM incubated for 48 hrs by sulforhodamine B assay relative to control; settings: read-out: Activity; summary of the method: as §3
# [14] = system: HL-60(TB); test: Growth inhibition of human HL-60(TB) cells assessed as growth percentage at 10 uM incubated for 48 hrs by sulforhodamine B assay relative to control; settings: HL-60, 48 h, read-out: Activity
# Summary of the method: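 NCI-60 single-dose screen. Cells in RPMI 1640 with 5% FBS and 2 mM L-glutamine are plated at 5,000–40,000 cells/well and preincubated overnight at 37 °C, 5% CO2. Compound is added from a DMSO stock at 10 µM final for 48 h. Cells are TCA-fixed (suspension cells 16% final) and stained with SRB. Absorbance is read at 515 nm, and percentage growth is calculated against untreated controls with a time-zero plate.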
# [15] = system: SNB-19; test: Growth inhibition of human SNB19 cells assessed as growth percentage at 10 uM incubated for 48 hrs by sulforhodamine B assay relative to control; settings: SNB-19, 48 h, read-out: Activity; summary of the method: as §2
# [16] = system: SK-MEL-5; test: Growth inhibition of human SK-MEL-5 cells assessed as growth percentage at 10 uM incubated for 48 hrs by sulforhodamine B assay relative to control; settings: SK-MEL-5, 48 h, read-out: Activity; summary of the method: as §2
# [17] = system: HCT-116; test: Growth inhibition of human HCT116 cells assessed as growth percentage at 10 uM incubated for 48 hrs by sulforhodamine B assay relative to control; settings: HCT-116, 48 h, read-out: Activity; summary of the method: as §1
# [18] = system: OVCAR-3; test: Growth inhibition of human OVCAR3 cells assessed as growth percentage at 10 uM incubated for 48 hrs by sulforhodamine B assay relative to control; settings: OVCAR-3, 48 h, read-out: Activity; summary of the method: as §3
# [19] = system: BT-549; test: Growth inhibition of human BT549 cells assessed as growth percentage at 10 uM incubated for 48 hrs by sulforhodamine B assay relative to control; settings: BT-549, 48 h, read-out: Activity; summary of the method: as §1
# [20] = system: U-251; test: Growth inhibition of human U251 cells assessed as growth percentage at 10 uM incubated for 48 hrs by sulforhodamine B assay relative to control; settings: U-251, 48 h, read-out: Activity; summary of the method: as §2
# [21] = system: SK-OV-3; test: Growth inhibition of human SKOV3 cells assessed as growth percentage at 10 uM incubated for 48 hrs by sulforhodamine B assay relative to control; settings: SK-OV-3, 48 h, read-out: Activity; summary of the method: as §2
# [22] = system: HT-29; test: Growth inhibition of human HT-29 cells assessed as growth percentage at 10 uM incubated for 48 hrs by sulforhodamine B assay relative to control; settings: HT-29, 48 h, read-out: Activity; summary of the method: as §3
# [23] = system: OVCAR-4; test: Growth inhibition of human OVCAR4 cells assessed as growth percentage at 10 uM incubated for 48 hrs by sulforhodamine B assay relative to control; settings: OVCAR-4, 48 h, read-out: Activity; summary of the method: as §3
# [24] = system: Hs-578T; test: Growth inhibition of human Hs 578T cells assessed as growth percentage at 10 uM incubated for 48 hrs by sulforhodamine B assay relative to control; settings: read-out: Activity; summary of the method: as §3
Compound,growth at 10 µM [1] [%],growth at 10 µM [2] [%],growth at 10 µM [3] [%],growth at 10 µM [4] [%],growth at 10 µM [5] [%],growth at 10 µM [6] [%],growth at 10 µM [7] [%],growth at 10 µM [8] [%],growth at 10 µM [9] [%],growth at 10 µM [10] [%],growth at 10 µM [11] [%],growth at 10 µM [12] [%],growth at 10 µM [13] [%],growth at 10 µM [14] [%],growth at 10 µM [15] [%],growth at 10 µM [16] [%],growth at 10 µM [17] [%],growth at 10 µM [18] [%],growth at 10 µM [19] [%],growth at 10 µM [20] [%],other results
CC(=O)N1C(=S)NC(C)=C(C(=O)OC(C)C)C1c1ccc2c(c1)OCO2 (racemic),106,95.6,111,88.9,89.6,104,99.5,114,87.2,78,73.9,110,98.8,99.3,98.1,100,93.8,109,99.3,92.6,growth at 10 µM [21]: 104%; growth at 10 µM [22]: 105%; growth at 10 µM [23]: 100%; growth at 10 µM [24]: 98%
CC(=O)C1=C(C)NC(=S)NC1c1ccc2c(c1)OCO2 (racemic),103,98.6,116,104,104,111,112,115,98.1,92.3,105,109,98.7,96.4,98.9,100,104,109,108,98.2,growth at 10 µM [21]: 102%; growth at 10 µM [22]: 106%; growth at 10 µM [23]: 103%; growth at 10 µM [24]: 101%
CC(=O)N1C(=S)NC(C)=C(C(=O)OCC(C)C)C1c1ccc2c(c1)OCO2 (racemic),105,85.7,105,88.7,80,99.6,102,104,81.2,74.9,54.8,105,97.5,98.5,97.9,100,93.5,96.8,86.1,87.5,growth at 10 µM [21]: 100%; growth at 10 µM [22]: 104%; growth at 10 µM [23]: 79.6%; growth at 10 µM [24]: 89.2%
COCCOC(=O)C1=C(C)NC(=O)NC1c1ccc2c(c1)OCO2 (racemic),107,96,112,98.8,105,108,107,87,98.8,91.8,101,105,98.6,99.7,95.6,100,107,110,106,98.3,growth at 10 µM [21]: 98.8%; growth at 10 µM [22]: 102%; growth at 10 µM [23]: 94.4%; growth at 10 µM [24]: 103%
CC1=C(C(=O)OCC(C)C)C(c2ccc3c(c2)OCO3)NC(=O)N1 (racemic),105,98.5,113,106,108,109,115,121,92.2,91.1,99.9,113,96.5,96,107,101,105,117,99.4,99.8,growth at 10 µM [21]: 108%; growth at 10 µM [22]: 105%; growth at 10 µM [23]: 104%; growth at 10 µM [24]: 118%

# Reference: ChEMBL document CHEMBL4406880, “Design, synthesis, and bioactivity of dihydropyrimidine derivatives as kinesin spindle protein inhibitors” (Bioorg Med Chem, 2019)
